Data on 35 compounds can be found in ChEMBL document CHEMBL1138592, “Pyridopyrimidine based cannabinoid-1 receptor inverse agonists: Synthesis and biological evaluation” (Bioorg Med Chem Lett, 2009).

In data set [1] the test system is Rattus norvegicus. In words: Antiobesity activity in high fat diet-induced obese Sprague-Dawley rat model assessed as suppression of food intake at 10 mg/kg, po after 18 hrs. It is filed as functional.
Data set [2] relates to Rattus norvegicus. In words: Antiobesity activity in high fat diet-induced obese Sprague-Dawley rat model assessed as change in overnight body weight at 10 mg/kg, po after 18 hrs. It is filed as functional.
Data set [3] concerns the target Cannabinoid receptor 1 (Homo sapiens, UniProt P21554). In words: Inverse agonist activity at human cannabinoid CB1R expressed in CHO cells assessed as effect on cAMP accumulation. It is filed as functional, cell-based. (Changes in cAMP serve as a functional read-out for many G protein-coupled receptors.)
Data set [4] has as its target Cannabinoid receptor 2 (Homo sapiens, UniProt P34972). The data set can be described thus: Binding affinity to human cannabinoid CB2R expressed in CHO cells. The format is cell-based.
Data set [5] in a line: Ratio of drug level in brain to plasma in rat after 4 hrs. It is filed as ADME. The note with it: brain and plasma.
Data set [6] can be described thus: Bioavailability in rat. It is filed as ADME, organism-based. The note with it: in vivo.
A short description of data set [7]: Half life in rat. It is filed as ADME, organism-based. The note with it: in vivo.
The nature of data set [8]: Plasma clearance in rat. It is filed as ADME, organism-based.
A short description of data set [9]: Ratio of drug level in brain to plasma in rat after 0.25 hrs. The format is ADME. To be noted: brain and plasma.
The test system of data set [10] is Rattus norvegicus. The data set can be described thus: Antiobesity activity in high fat diet-induced obese Sprague-Dawley rat model assessed as suppression of food intake at 3 mg/kg, po after 18 hrs of last dose relative to control. It is filed as functional.
Data set [11] relates to Rattus norvegicus. The data set can be described thus: Antiobesity activity in high fat diet-induced obese Sprague-Dawley rat model assessed as change in body weight at 3 mg/kg, po after 18 hrs of last dose relative to control. The format is functional.
The nature of data set [12]: Bioavailability in dog. It is filed as ADME, organism-based, Canis lupus familiaris. To be noted: in vivo.
A short description of data set [13]: Half life in dog. The format is ADME, organism-based, Canis lupus familiaris. To be noted: in vivo.
Data set [14] in a line: Plasma clearance in dog. It is filed as ADME, organism-based, Canis lupus familiaris.
The nature of data set [15]: Plasma clearance in monkey. The format is ADME, organism-based, Macaca mulatta. The note with it: rhesus monkey. Put shortly: (§1)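 Pharmacokinetic study in rhesus macaque. Reported parameters are bioavailability F (%), half-life T1/2 (h) and plasma clearance Clp (mL/min/kg).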
Data set [16] is described as follows: Half life in monkey. It is filed as ADME, organism-based, Macaca mulatta. The note with it: rhesus monkey, in vivo. Put shortly:
as §1

Data set [17] is described as follows: Bioavailability in monkey. The format is ADME, organism-based, Macaca mulatta. The note with it: rhesus monkey, in vivo. Put shortly: as §1
Data set [18] has as its system Rattus norvegicus. The data set can be described thus: Antiobesity activity in diet-induced obese Sprague-Dawley rat model assessed as suppression of overnight food intake at 3 mg/kg, po administered 1 hr before dark cycle for 14 days measured after […] of last dose. It is filed as functional.
Data set [19] relates to Rattus norvegicus. In words: Antiobesity activity in diet-induced obese Sprague-Dawley rat model assessed as suppression of overnight body weight change at 3 mg/kg, po administered 1 hr before dark cycle for 14 days measured after 18 hrs of last dose. It is filed as functional.

Chain of Cannabinoid receptor 1 (P21554 whole entry): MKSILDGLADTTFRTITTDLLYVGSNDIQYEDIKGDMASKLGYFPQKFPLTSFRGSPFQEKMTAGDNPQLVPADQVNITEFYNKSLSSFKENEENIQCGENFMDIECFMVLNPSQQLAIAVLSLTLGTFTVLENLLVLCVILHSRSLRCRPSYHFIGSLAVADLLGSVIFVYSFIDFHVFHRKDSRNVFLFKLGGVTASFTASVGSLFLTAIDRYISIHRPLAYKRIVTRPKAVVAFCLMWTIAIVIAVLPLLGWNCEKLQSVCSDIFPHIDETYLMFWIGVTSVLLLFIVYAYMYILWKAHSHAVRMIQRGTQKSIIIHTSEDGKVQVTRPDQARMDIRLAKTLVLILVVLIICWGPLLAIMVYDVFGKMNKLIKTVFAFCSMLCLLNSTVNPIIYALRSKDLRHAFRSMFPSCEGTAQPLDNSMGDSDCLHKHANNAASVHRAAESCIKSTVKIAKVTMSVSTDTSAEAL
Chain of Cannabinoid receptor 2 (P34972 whole entry): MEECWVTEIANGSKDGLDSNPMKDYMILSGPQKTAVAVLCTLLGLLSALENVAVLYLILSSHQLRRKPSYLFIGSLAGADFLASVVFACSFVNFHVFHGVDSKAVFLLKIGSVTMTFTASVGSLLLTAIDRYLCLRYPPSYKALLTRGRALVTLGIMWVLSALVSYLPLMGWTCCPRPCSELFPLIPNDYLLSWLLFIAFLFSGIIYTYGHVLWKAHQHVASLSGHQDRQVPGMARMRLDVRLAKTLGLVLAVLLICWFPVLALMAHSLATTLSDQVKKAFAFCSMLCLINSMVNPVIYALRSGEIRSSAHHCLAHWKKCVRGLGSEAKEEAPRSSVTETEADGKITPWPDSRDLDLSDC

Take `N#Cc1cc(-c2ccc(Cl)cc2)c(-c2ccc(Cl)cc2Cl)nc1Oc1ccc(F)c(F)c1`: the results for the Activity in [1] and in data set [2] were 48% and -8 g, respectively.

What is called IC50 is the point on the concentration scale where inhibition reaches its midpoint. With `CC(C)c1nc(N)c2cc(-c3ccc(Cl)cc3)c(-c3ccccc3Cl)nc2n1`, the IC50 was 190 nM in data set [3] and above 2 µM in [4].

With `Cc1nc(O)c2cc(-c3ccc(Cl)cc3)c(-c3ccccc3Cl)nc2n1`, the 50% inhibitory concentration (IC50) in [3] is 2500 nM; in data set [4], above 2 µM.

Take `CCN(CC)C(=O)c1nc(NC(C)C)c2cc(-c3ccc(Cl)cc3)c(-c3ccccc3Cl)nc2n1`: the 50% inhibitory concentration (IC50) was determined as 150 nM in [3] and 12 µM in data set [4].

In the case of `CC(C)c1nc(OCc2ncon2)c2cc(-c3ccc(Cl)cc3)c(-c3ccccc3Cl)nc2n1`, the IC50 in data set [3] turned out to be 1.1 nM; in [4], 6.3 µM.

On to `CC(C)c1nc2nc(-c3ccccc3Cl)c(-c3ccc(Cl)cc3)cc2c(=O)n1Cc1ncon1`, for which the IC50 turned out to be 82 nM in data set [3] and 9.8 µM in data set [4].

In the case of `CN(C)c1nc(C(C)(C)C)nc2nc(-c3ccccc3Cl)c(-c3ccc(Cl)cc3)cc12`, the IC50 is 8.5 nM in data set [3] and 1.8 µM in data set [4].

On to `CC(C)(C)c1nc2nc(-c3ccccc3Cl)c(-c3ccc(Cl)cc3)cc2c(=O)[nH]1`, for which the figures for the IC50 in data set [3] and in data set [4] were 7.4 nM and 8.6 µM, respectively.

Regarding `CC(C)(C)c1nc(N)c2cc(-c3ccc(Cl)cc3)c(-c3ccccc3Cl)nc2n1`, the IC50 in [3] came out at 40 nM; in data set [4], 4.9 µM.

As to `CC(C)(C)c1nc(N2CCNCC2)c2cc(-c3ccc(Cl)cc3)c(-c3ccccc3Cl)nc2n1`, the results for the 50% inhibitory concentration (IC50) in data set [3] and in data set [4] were 1.9 nM and 1.8 µM, respectively.

Take `CCN(CC)c1nc(C(C)(C)C)nc2nc(-c3ccccc3Cl)c(-c3ccc(Cl)cc3)cc12`: the half-inhibitory concentration (IC50) in data set [3] came out at 2.2 nM; in [4] it was 2.7 µM.

By Kp is commonly meant tissue or fluid exposure divided by exposure in the circulation. Broadly, the bioavailability is the share of a dose that reaches the circulation, judged against a reference dose that is usually intravenous. Usually half-life stands for the time needed for the level to fall by half in the phase considered. The clearance is the volume of plasma or blood freed of the substance per unit of time. Consider `CC(C)(C)c1nc2nc(-c3ccccc3Cl)c(-c3ccc(Cl)cc3)cc2c2n[nH]c(=O)n12`, for which the concentration ratio (Kp) at 4 h in data set [5] was determined as 0.59. In addition, the 50% inhibitory concentration (IC50) in data set [3] amounted to 1.9 nM; in [4], 3.8 µM. This compound also displayed a bioavailability in [6] of 33%. In data set [7], this compound gave a half-life of 336 min. In data set [8], this compound registered a clearance of 12 mL/min/kg. Also, the concentration ratio (Kp) at 0.25 h in data set [9] stood at 0.14. Further, the Activity in data set [10] is recorded as 50%; in [11], -9 g.

In the case of `CC(C)(C)c1nc(N)c2cc(-c3ccc(Cl)cc3)c(-c3ccc(Cl)cc3Cl)nc2n1`, the IC50 in data set [4] came to 5.2 µM.

In the case of `Nc1nc(-c2ccc(Cl)cc2)nc2nc(-c3ccccc3Cl)c(-c3ccc(Cl)cc3)cc12`, the concentration for half-maximal inhibition (IC50) in [3] is 16 nM; in data set [4], above 2 µM.

On to `CC(C)(C)c1nc2nc(-c3ccccc3Cl)c(-c3cccc(Cl)c3)cc2c2n[nH]c(=O)n12`, for which the IC50 in data set [3] worked out at 34 nM; in data set [4], 2.7 µM.

With `CC(C)(C)c1nc2nc(-c3ccc(C#N)cc3Cl)c(-c3ccc(Cl)cc3)cc2c2n[nH]c(=O)n12`, the concentration for half-maximal inhibition (IC50) in data set [4] was found to be 19 µM.

For the compound `CC(C)(C)c1nc2nc(-c3ccccc3C#N)c(-c3ccc(Cl)cc3)cc2c2n[nH]c(=O)n12`, the half-inhibitory concentration (IC50) in data set [3] was 3.2 nM; in [4], 2.4 µM. Besides, the results for the Activity in data set [10] and in data set [11] were 25% and -2 g, respectively.

On to `COc1ccc(-c2cc3c(nc2-c2ccccc2Cl)nc(C(C)(C)C)n2c(=O)[nH]nc32)cc1`, for which the IC50 stood at 3 nM in data set [3] and 0.891 µM in data set [4].

Consider `CC(C)(C)c1nc2nc(-c3ccccc3Cl)c(-c3ccc(C(F)(F)F)cc3)cc2c2n[nH]c(=O)n12`, for which the IC50 in data set [3] came to 1.1 nM; in [4] it was 9.2 µM.

Turning to `CN(C)c1ccc(-c2cc3c(nc2-c2ccccc2Cl)nc(C(C)(C)C)n2c(=O)[nH]nc32)cc1`, the figures for the half-inhibitory concentration (IC50) in data set [3] and in data set [4] were 28 nM and 0.77 µM, respectively.

With `CC(C)(C)c1nc2nc(-c3ccccc3Cl)c(-c3cnccc3C#N)cc2c2n[nH]c(=O)n12`, the half-inhibitory concentration (IC50) amounted to 100 nM in data set [3] and 18 µM in data set [4].

As to `CC(C)(C)c1nc2nc(-c3ccccc3Cl)c(-c3ccc(Cl)cc3)cc2c2nncn12`, the IC50 in [3] turned out to be 8 nM; in [4], 3.4 µM.

Consider `O=c1[nH]c(-c2ccc(Cl)cc2)nc2nc(-c3ccccc3Cl)c(-c3ccc(Cl)cc3)cc12`, for which the half-inhibitory concentration (IC50) in data set [3] is 59 nM; in data set [4], above 2 µM.

Regarding `CC(C)c1nc2nc(-c3ccccc3Cl)c(-c3ccc(Cl)cc3)cc2c(=O)[nH]1`, the IC50 in data set [3] is 130 nM; in data set [4], 7.3 µM.

On to `CC(C)Nc1nc(C(C)(C)C)nc2nc(-c3ccccc3Cl)c(-c3ccc(Cl)cc3)cc12`, for which the IC50 in [3] is 4.1 nM; in data set [4], above 2 µM.

`Cc1nc(N)c2cc(-c3ccc(Cl)cc3)c(-c3ccccc3Cl)nc2n1`: the IC50 in data set [3] worked out at 1500 nM; in data set [4], 1.1 µM.

On to `CC(C)(C)c1nc(-c2ccc(F)cc2)c2cc(-c3ccc(Cl)cc3)c(-c3ccccc3Cl)nc2n1`, for which the IC50 in [3] came to 0.63 nM; in data set [4] it was 9.83 µM.

For the compound `CC(C)(C)c1nc2nc(-c3ccccc3Cl)c(-c3ccc(C#N)cc3)cc2c2n[nH]c(=O)n12`, the IC50 stood at 5.9 nM in data set [3] and 18 µM in data set [4]. The results for the bioavailability in data set [6], in [12] and in data set [17] were 53%, 2.1% and 9.7%, respectively. Further, the half-life in data set [7] was 210 min; in data set [13] it was 444 min; in data set [16], 594 min. Further, the clearance turned out to be 4 mL/min/kg in data set [8], 24 mL/min/kg in [14] and 5.3 mL/min/kg in data set [15]. Further, the values for the Activity in data set [10] and in [11] were 36% and -5 g, respectively.

Compound `CC(=O)c1ccc(-c2cc3c(nc2-c2ccccc2Cl)nc(C(C)(C)C)n2c(=O)[nH]nc32)cc1` registered an IC50 in [4] of 5.8 µM.

For `CC(C)(C)c1nc2nc(-c3ccc(Cl)cc3Cl)c(-c3ccc(Cl)cc3)cc2c(=O)[nH]1`, the concentration for half-maximal inhibition (IC50) was 6 nM in data set [3] and 5.5 µM in data set [4]. Moreover, the Activity came out at 21% in [10] and 1 g in [11].

Take `COc1nc(C(C)(C)C)nc2nc(-c3ccccc3Cl)c(-c3ccc(Cl)cc3)cc12`: the IC50 in data set [3] was 7.5 nM; in data set [4], 8.4 µM.

As for `CC(C)(C)Nc1nc(C(C)(C)C)nc2nc(-c3ccccc3Cl)c(-c3ccc(Cl)cc3)cc12`, the IC50 in [3] is 2.7 nM; in data set [4], above 2 µM.

For the compound `CC(C)(C)c1nc(NCC(F)(F)CO)c2cc(-c3ccc(Cl)cc3)c(-c3ccccc3Cl)nc2n1`, the half-inhibitory concentration (IC50) in [3] is 9.5 nM; in data set [4], above 2 µM. The Activity in data set [10] is on record as 39%; in data set [11], -4 g.

With `CC(=O)Nc1c(C(C)=O)c(=O)n(C)c2nc(-c3ccc(Cl)cc3Cl)c(-c3ccc(Cl)cc3)cc12` [NAPHTHYRIDINONE], the half-life in data set [7] was above 480 min. In data set [9], the partition ratio (Kp) at 0.25 h was 0.9. The Activity is 68% in data set [10] and -4 g in [11].

Regarding `C[C@H](NC(=O)C(C)(C)Oc1ccc(C(F)(F)F)cn1)[C@@H](Cc1ccc(Cl)cc1)c1cccc(C#N)c1` [TARANABANT], the figures for the Activity in data set [18] and in [19] were 49% and -10 g, respectively.
